The results in this text go back to ChEMBL document CHEMBL1154191, “Evaluation of spirocyclic 3-(3-fluoropropyl)-2-benzofurans as sigma1 receptor ligands for neuroimaging with positron emission tomography” (J Med Chem, 2009).

Data set [1] can be described thus: Biodistribution in CD1 mouse urine assessed as per gram of wet bladder at 400 to 600 kBq, iv after 60 mins post-injection by gamma counting. The format is ADME, organism-based. Conditions: in vivo, 1 h. The method, boiled down: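 Female CD-1 mice (~8-12 weeks, 20-28 g), habituated ≥48 h and fasted 24 h with water available. The [18F] tracer (>150 GBq/μmol at end of synthesis) was given in 200 μL saline into the tail vein of conscious animals. At each time point, n=4-5, mice were anaesthetised, blood and urine sampled, then killed by cervical dislocation. Organs were weighed and γ-counted, and values calculated as % ID/g wet tissue.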

Data set [2] concerns Brain. The experiment in a line: Biodistribution in CD1 mouse brain assessed per gram of wet tissue at 400 to 600 kBq, iv after 120 mins post-injection by gamma counting. The data set is classed as ADME, organism-based. Particulars: in vivo, 2 h. The method, boiled down:
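Female CD-1 mice (~8-12 weeks, 20-28 g) were fasted 24 h with free water. Conscious mice got 400-600 kBq [¹⁸F] tracer in saline by tail vein. At 5, 30, 60 or 120 min (n=4-5 per time) they were anesthetized, blood and urine sampled, then killed by cervical dislocation. Organs were weighed and γ-counted, giving % ID/g wet tissue.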

Turning to `[18F]CCCC1OC2(CCN(Cc3ccccc3)CC2)c2ccccc21` (configuration not stated), the Drug uptake in data set [1] stood at 7.84 %ID; in data set [2], 2.14 %ID.
